Measured values published in ChEMBL document CHEMBL4346706, “Anti-trypanosomal activity of doubly modified salinomycin derivatives” (Eur J Med Chem, 2019).
pIC50: −log10 of the molar value. Activity calls are given as the source filed them. The rule behind the calls is not given here.

Legend:
[1] = test system: Trypanosoma brucei; assay: Antitrypanosomal activity against bloodstream form of Trypanosoma brucei 427-221a assessed as increase in iono-phoresis by measuring cell swelling at 100 uM measured every 10 mins for 1 hr by light scattering based microplate reader analysis; type: functional, organism-based
In short: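 Light-scattering swelling assay. Bloodstream forms at 5 × 10^7 cells ml^-1 in Baltz medium with 100 μM ionophore and 0.9% DMSO; controls had DMSO only. Absorbance at 490 nm read every 10 min for one hour. A fall in absorbance is taken as a rise in cell volume. Means of three experiments.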

[2] = Selectivity index, ratio of GI50 for human HL60 cells to GI50 for bloodstream form of Trypanosoma brucei 427-221a; type: toxicity; details: read-out: RatioGI50
[3] = Cytotoxicity against human HL60 cells assessed as growth inhibition after 24 hrs by resazurin dye based assay; type: cell-based, HL-60
In short: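 HL-60 cells seeded at 5 × 10^4 ml^-1 in Baltz medium with 16.7% heat-inactivated bovine serum, 0.9% DMSO. 37 °C, 5% CO2. Tenfold dilutions from 100 μM to 1 pM. After 24 h, resazurin added and incubation continued a further 48 h. Absorbance read at 570 nm, reference 630 nm. GI50 by linear interpolation against DMSO-only wells. Mean ± SD of three independent experiments.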

[4] = test system: Trypanosoma brucei; assay: Antitrypanosomal activity against bloodstream form of Trypanosoma brucei 427-221a assessed as growth inhibition measured after 72 hrs by resazurin dye based assay
[5] = Antiproliferative activity against human HMLER cells assessed as reduction in cell viability after 72 hrs by Cell-Titer Blue reagent based fluorescence microplate reader analysis; type: functional

Row | Compound | Activity [1] | selectivity ratio [2] | GI50 at 24 h [3] [µM] | GI50 [4] [µM] | pIC50 [5]
1 | CC[C@@H](C(=O)[C@@H](C)[C@@H](O)[C@H](C)[C@@H]1O[C@@H]([C@@H](CC)C(=O)ONC(=O)c2ccccc2O)CC[C@@H]1C)[C@H]1O[C@]2(C=CC(=O)[C@]3(CC[C@@](C)([C@H]4CC[C@](O)(CC)[C@H](C)O4)O3)O2)[C@H](C)C[C@@H]1C | inactive | 56.8 | 1.93 | 0.034 | 
2 | C#CCOC(=O)[C@H](CC)[C@H]1CC[C@H](C)[C@H]([C@@H](C)[C@H](O)[C@H](C)C(=O)[C@H](CC)[C@H]2O[C@]3(C=C[C@@H](O)[C@]4(CC[C@@](C)([C@H]5CC[C@](O)(CC)[C@H](C)O5)O4)O3)[C@H](C)C[C@@H]2C)O1 |  | 10.2 | 30 | 2.93 | 
3 | CC[C@@H](C(=O)[C@@H](C)[C@@H](O)[C@H](C)[C@@H]1O[C@@H]([C@@H](CC)C(=O)O)CC[C@@H]1C)[C@H]1O[C@]2(C=CC(=O)[C@]3(CC[C@@](C)([C@H]4CC[C@](O)(CC)[C@H](C)O4)O3)O2)[C@H](C)C[C@@H]1C | Active | 252 | 9.21 | 0.037 | 
4 | CC[C@@H](C(=O)[C@@H](C)[C@@H](O)[C@H](C)[C@@H]1O[C@@H]([C@@H](CC)C(=O)ONC(=O)c2ccccc2)CC[C@@H]1C)[C@H]1O[C@]2(C=CC(=O)[C@]3(CC[C@@](C)([C@H]4CC[C@](O)(CC)[C@H](C)O4)O3)O2)[C@H](C)C[C@@H]1C | inactive | 70 | 2.24 | 0.032 | 
5 | C#CCOC(=O)[C@H](CC)[C@H]1CC[C@H](C)[C@H]([C@@H](C)[C@H](O)[C@H](C)C(=O)[C@H](CC)[C@H]2O[C@]3(C=CC(=O)[C@]4(CC[C@@](C)([C@H]5CC[C@](O)(CC)[C@H](C)O5)O4)O3)[C@H](C)C[C@@H]2C)O1 |  | 9.8 | 29.6 | 3.03 | 
6 | CC[C@@H](C(=O)[C@@H](C)[C@@H](O)[C@H](C)[C@@H]1O[C@@H]([C@@H](CC)C(=O)OCC(F)(F)F)CC[C@@H]1C)[C@H]1O[C@]2(C=CC(=O)[C@]3(CC[C@@](C)([C@H]4CC[C@](O)(CC)[C@H](C)O4)O3)O2)[C@H](C)C[C@@H]1C |  | > 33.2 | > 100 | 3.01 | 
7 | CC[C@@H](C(=O)[C@@H](C)[C@@H](O)[C@H](C)[C@@H]1O[C@@H]([C@@H](CC)C(=O)O)CC[C@@H]1C)[C@H]1O[C@]2(C=C[C@@H](O)[C@]3(CC[C@@](C)([C@H]4CC[C@](O)(CC)[C@H](C)O4)O3)O2)[C@H](C)C[C@@H]1C [SALINOMYCIN] |  | 31.6 | 6.63 | 0.21 | 
8 | CC[C@@H](C(=O)[C@@H](C)[C@@H](O)[C@H](C)[C@@H]1O[C@@H]([C@@H](CC)C(=O)NCCc2ccc(F)cc2)CC[C@@H]1C)[C@H]1O[C@]2(C=CC(=O)[C@]3(CC[C@@](C)([C@H]4CC[C@](O)(CC)[C@H](C)O4)O3)O2)[C@H](C)C[C@@H]1C |  | 31.7 | 94.7 | 2.99 | 
9 | C#CCNC(=O)[C@H](CC)[C@H]1CC[C@H](C)[C@H]([C@@H](C)[C@H](O)[C@H](C)C(=O)[C@H](CC)[C@H]2O[C@]3(C=C[C@@H](O)[C@]4(CC[C@@](C)([C@H]5CC[C@](O)(CC)[C@H](C)O5)O4)O3)[C@H](C)C[C@@H]2C)O1 |  | 11.6 | 35.5 | 3.06 | 
10 | C#CCNC(=O)[C@H](CC)[C@H]1CC[C@H](C)[C@H]([C@@H](C)[C@H](O)[C@H](C)C(=O)[C@H](CC)[C@H]2O[C@]3(C=C[C@@H](NCC#C)[C@]4(CC[C@@](C)([C@H]5CC[C@](O)(CC)[C@H](C)O5)O4)O3)[C@H](C)C[C@@H]2C)O1 |  | 12.8 | 38.9 | 3.04 | 
11 | CC[C@@H](C(=O)[C@@H](C)[C@@H](O)[C@H](C)[C@@H]1O[C@@H]([C@@H](CC)C(=O)OCC(F)(F)F)CC[C@@H]1C)[C@H]1O[C@]2(C=C[C@@H](O)[C@]3(CC[C@@](C)([C@H]4CC[C@](O)(CC)[C@H](C)O4)O3)O2)[C@H](C)C[C@@H]1C |  | 11.2 | 32.5 | 2.9 | 
12 | CC[C@@H](C(=O)[C@@H](C)[C@@H](O)[C@H](C)[C@@H]1O[C@@H]([C@@H](CC)C(=O)ONC(=O)c2ccccc2O)CC[C@@H]1C)[C@H]1O[C@]2(C=C[C@@H](O)[C@]3(CC[C@@](C)([C@H]4CC[C@](O)(CC)[C@H](C)O4)O3)O2)[C@H](C)C[C@@H]1C | inactive | 60.6 | 2.12 | 0.035 | 
13 | CC[C@@H](C(=O)[C@@H](C)[C@@H](O)[C@H](C)[C@@H]1O[C@@H]([C@@H](CC)C(=O)NCCc2ccc(F)cc2)CC[C@@H]1C)[C@H]1O[C@]2(C=C[C@@H](O)[C@]3(CC[C@@](C)([C@H]4CC[C@](O)(CC)[C@H](C)O4)O3)O2)[C@H](C)C[C@@H]1C |  | 4 | 11.6 | 2.87 | 
14 | C#CCN[C@@H]1C=C[C@]2(O[C@H]([C@@H](CC)C(=O)[C@@H](C)[C@@H](O)[C@H](C)[C@@H]3O[C@@H]([C@@H](CC)C(=O)O)CC[C@@H]3C)[C@@H](C)C[C@H]2C)O[C@@]12CC[C@@](C)([C@H]1CC[C@](O)(CC)[C@H](C)O1)O2 | Active | 300 | 10.5 | 0.035 | 7.00
15 | Cc1ccc(C(=O)Nc2ccc(S(=O)(=O)O)c3cc(S(=O)(=O)O)cc(S(=O)(=O)O)c23)cc1NC(=O)c1cccc(NC(=O)Nc2cccc(C(=O)Nc3cc(C(=O)Nc4ccc(S(=O)(=O)O)c5cc(S(=O)(=O)O)cc(S(=O)(=O)O)c45)ccc3C)c2)c1 [SURAMIN] |  | > 3120 | > 100 | 0.032 | 
16 | CC[C@@H](C(=O)[C@@H](C)[C@@H](O)[C@H](C)[C@@H]1O[C@@H]([C@@H](CC)C(=O)ONC(=O)c2ccccc2)CC[C@@H]1C)[C@H]1O[C@]2(C=C[C@@H](O)[C@]3(CC[C@@](C)([C@H]4CC[C@](O)(CC)[C@H](C)O4)O3)O2)[C@H](C)C[C@@H]1C |  | 21.1 | 3.58 | 0.17 | 
17 | C#CCNC(=O)[C@H](CC)[C@H]1CC[C@H](C)[C@H]([C@@H](C)[C@H](O)[C@H](C)C(=O)[C@H](CC)[C@H]2O[C@]3(C=CC(=O)[C@]4(CC[C@@](C)([C@H]5CC[C@](O)(CC)[C@H](C)O5)O4)O3)[C@H](C)C[C@@H]2C)O1 |  | 12.1 | 38.6 | 3.18 | 
